Experimental data published in ChEMBL document CHEMBL1151161, “Isolation from Eucalyptus occidentalis and identification of a new kaempferol derivative that induces apoptosis in human myeloid leukemia cells” (J Nat Prod, 2004).
pIC50: −log10 of the molar value. Activity calls are given as the source filed them. The calls are words filed in the database; no cut-off is given here.

Tests used:
[1] = system: HL-60; assay: Induction of apoptosis in human HL60 cells assessed as morphological changes at 30 uM after 12 hrs by Hoechst 33258 staining based fluorescence microscopy; assay type: functional, cell-based
Outline: (§1)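 HL-60 cells were treated for 12 h at 10–30 µM, with 10 µM etoposide as positive control. Cells were fixed in 3% paraformaldehyde for 10 min, then stained with 10 µg/mL Hoechst 33258 for 30 min at 37 °C. Nuclei with condensed or fragmented chromatin were scored as apoptotic, counting ≥500 cells per sample, in triplicate.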

[2] = system: HL-60; assay: Cytotoxicity against human HL60 cells after 72 hrs by MTT assay; assay type: functional, cell-based; details: HL-60, 72 h
Outline: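 HL-60 cells kept in RPMI-1640 with 10% heat-inactivated FBS at 37 °C and 5% CO2, resuspended in fresh medium 24 h before treatment. Cells at 1×10^4/well were exposed continuously to a concentration series for 72 h at 37 °C, with final DMSO ≤0.5%. Read-out was MTT reduction at OD 570 nm as % of DMSO control. IC50 was curve-fitted for each experiment; points were triplicates.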

[3] = system: HL-60; assay: Induction of apoptosis in human HL60 cells at 30 uM after 12 hrs by Hoechst 33258 staining based fluorescence microscopy; assay type: functional; outline: as §1
[4] = system: HL-60; assay: Induction of apoptosis in human HL60 cells assessed as induction of DNA cleavage at 10 uM after 12 hrs by gel electrophoresis; assay type: functional, cell-based
Outline: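 HL-60 cells (1×10^6) were lysed in Tris pH 8.0/EDTA/0.5% SDS with RNase A for 1 h at 37 °C, then proteinase K for 2 h at 50 °C. DNA was phenol-chloroform extracted and run on 2% agarose with ethidium bromide staining. The legend gives 24 h treatment while the text gives 12 h.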

[5] = system: HL-60; assay: Induction of apoptosis in human HL60 cells assessed as induction of PARP1 cleavage after 24 hrs by Western blot; assay type: functional, cell-based
Outline: (§2)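 About 7×10^5 exponentially growing HL-60 cells were treated at 37 °C for 6 or 24 h. Lysates in Hepes/NaCl/NP-40 buffer with protease inhibitors were cleared at 10 000g. 50 µg protein was run on 7.5% SDS-PAGE and probed with anti-PARP-1 (1:1000), with ECL detection. The 85 kDa fragment versus the 116 kDa intact band was the apoptosis marker.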

[6] = system: HL-60; assay: Induction of apoptosis in human HL60 cells assessed as morphological changes after 12 hrs by Hoechst 33258 staining based fluorescence microscopy; assay type: functional, cell-based; outline: as §1
[7] = system: HL-60; assay: Induction of apoptosis in human HL60 cells assessed as cytochrome release at 10 uM by Western blot; assay type: functional, cell-based
Outline: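 Exponentially growing HL-60 cells were treated for 6 h. The cytosolic fraction was obtained by hypotonic sucrose-buffer swelling on ice, needle lysis, a 1000g spin, then 105 000g for 45 min at 4 °C. 50 µg cytosolic protein was run on SDS/15% PAGE and immunoblotted with anti-cytochrome c (1:250), with ECL detection.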

[8] = system: HL-60; assay: Induction of apoptosis in human HL60 cells assessed as fold increase in caspase 8 activation at 10 uM relative to control; assay type: functional
Outline: (§3)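 HL-60 cells were exposed for 12 h to 1–30 µM. Lysates were made in Hepes pH 7.4/DTT/CHAPS buffer and protein was measured by Bradford. About 20 µg protein was incubated at 37 °C with DEVD-pNA (caspase-3) or IETD-pNA (caspase-8). Net A405 increase was expressed as fold over untreated control, in duplicate.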

[9] = system: HL-60; assay: Induction of apoptosis in human HL60 cells assessed as induction of PARP1 cleavage after 6 hrs by Western blot; assay type: functional, cell-based; outline: as §2
[10] = system: HL-60; assay: Induction of apoptosis in human HL60 cells assessed as fold increase in caspase 3 activation at 30 uM relative to control; assay type: functional; outline: as §3

| SMILES | Activity [1] | pIC50 [2] | Activity [3] [%] | Activity [4] | Activity [5] | Activity [6] | Activity [7] | fold change (FC) [8] | Activity [9] | fold change (FC) [10] |
| --- | --- | --- | --- | --- | --- | --- | --- | --- | --- | --- |
| COc1c(-c2ccc(O)cc2)oc2c(C)c(O)c(C)c(O)c2c1=O | Active | 5.13 | 26.6 | Active | Active | Dose-dependent effect | Active |  |  |  |
| COc1ccc(-c2oc3c(C)c(O)c(C)c(O)c3c(=O)c2OC)cc1 | Active | 5.77 | 47.8 | Active | Active | Dose-dependent effect | Active | 3.7 | Active | 1.9 |
